Experiment [1] addresses Cathepsin D (Homo sapiens, UniProt P07339). The experiment in a line: Compound was tested for the inhibitory activity against human liver cathepsin D. The method, boiled down: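 Human liver cathepsin D, 0.7 nM final, in 0.1 M formic acid buffer pH 3.7. […] Fluorescence (ex 336/em 490 nm) followed over time. Ki obtained by nonlinear fit to the Williams–Morrison tight-binding equation.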

The target of experiment [2] is Plasmepsin II (Plasmodium falciparum, UniProt P46925). Kind of experiment: Inhibitory activity against plasmepsin-2. The method, boiled down: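 Activated Plm II proenzyme, 0.6–0.7 nM final, in 0.1 M sodium acetate pH 5.0 with 10% glycerin and 0.01% Tween-20. Inhibitor in DMSO, preincubated 4.5 min at 25 °C, then DABCYL/EDANS fluorogenic peptide substrate added (Km 0.75 μM). Fluorescence (ex 336/em 490 nm) followed over time. Five to six inhibitor concentrations, duplicate or triplicate. Ki by Williams–Morrison nonlinear fit.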
Plasmepsin II, sequence (P46925 whole entry): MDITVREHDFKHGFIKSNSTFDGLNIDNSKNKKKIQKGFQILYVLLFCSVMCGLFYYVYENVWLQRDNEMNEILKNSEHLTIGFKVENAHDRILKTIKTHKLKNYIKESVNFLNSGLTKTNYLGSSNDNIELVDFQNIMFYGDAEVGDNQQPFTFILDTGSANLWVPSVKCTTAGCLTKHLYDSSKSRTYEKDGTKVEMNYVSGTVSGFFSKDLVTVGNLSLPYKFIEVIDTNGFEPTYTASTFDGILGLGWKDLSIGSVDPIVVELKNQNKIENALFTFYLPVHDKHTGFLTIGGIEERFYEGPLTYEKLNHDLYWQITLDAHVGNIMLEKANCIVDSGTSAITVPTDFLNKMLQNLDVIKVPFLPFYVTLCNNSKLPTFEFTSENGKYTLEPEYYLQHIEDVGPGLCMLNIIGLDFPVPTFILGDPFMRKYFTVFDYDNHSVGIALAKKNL

The structures appear in SMILES notation.

Cathepsin D, sequence (P07339 65-162 limits assumed): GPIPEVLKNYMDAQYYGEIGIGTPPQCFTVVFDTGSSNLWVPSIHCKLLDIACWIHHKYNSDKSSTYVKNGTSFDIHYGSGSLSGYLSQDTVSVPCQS
Cathepsin D, sequence (P07339 169-412 limits assumed): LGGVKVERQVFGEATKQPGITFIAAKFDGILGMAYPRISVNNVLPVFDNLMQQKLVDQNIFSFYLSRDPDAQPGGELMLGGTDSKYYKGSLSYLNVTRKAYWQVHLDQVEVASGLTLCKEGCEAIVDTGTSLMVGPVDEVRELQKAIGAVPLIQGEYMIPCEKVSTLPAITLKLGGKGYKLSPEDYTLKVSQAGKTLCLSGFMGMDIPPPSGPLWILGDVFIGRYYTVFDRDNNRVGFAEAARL

For orientation: Ki means the equilibrium dissociation constant of an inhibitor or competing ligand from its target. Read a high Ki as a looser hold on the target. Turning to `COc1ccc(CCN(C[C@H](O)[C@H](Cc2ccccc2)NC(=O)c2cc(OC)c(OCc3ccccc3)c(OC)c2)C(=O)C2CCN(C)CC2)cc1`, the results for the Ki in experiment [1] and in experiment [2] were 58 nM and 4.1 nM, respectively.

As to `COc1ccc(CCN(C[C@H](O)[C@H](Cc2ccccc2)NC(=O)COc2cccc(Cl)c2)C(=O)C2CCN(C)CC2)cc1`, the values for the Ki in experiment [1] and in experiment [2] were 9.8 nM and 2 nM, respectively.

In experiment [2], `COc1cc(C(=O)N[C@@H](Cc2ccccc2)[C@@H](O)CN(CCc2ccc3c(c2)OCO3)C(=O)CCN2C(=O)c3ccccc3C2=O)cc(OC)c1OCc1ccccc1` displayed an inhibitory constant (Ki) of 100 nM.

On to `COc1ccc(CCN(C[C@H](O)[C@H](Cc2ccccc2)NC(=O)COc2cccc(Cl)c2)C(=O)C2CCNCC2)cc1`, for which the Ki in experiment [1] is 63 nM; in experiment [2], 4.3 nM.

As to `COc1cc(C(=O)N[C@@H](Cc2ccccc2)[C@@H](O)CN(CCc2ccc3c(c2)OCO3)C(=O)C2CCN(C(C)=O)CC2)cc(OC)c1OCc1ccccc1`, the inhibition constant Ki in experiment [1] came out at 4.3 nM; in experiment [2], 4.8 nM.

With `COc1ccc(CCN(C[C@H](O)[C@H](Cc2ccccc2)NC(=O)c2cc(OC)c(OCc3ccccc3)c(OC)c2)C(=O)C2CCNCC2)cc1`, the values for the Ki in experiment [1] and in experiment [2] were 71 nM and 9 nM, respectively.

For `CC(=O)N1CCC(C(=O)N(CCc2ccc3c(c2)OCO3)C[C@H](O)[C@H](Cc2ccccc2)NC(=O)COc2cccc(Cl)c2)CC1`, the figures for the Ki in experiment [1] and in experiment [2] were 1.9 nM and 4 nM, respectively.

On to `CC(=O)N1CCC(C(=O)N(CCc2ccc3c(c2)OCO3)C[C@H](O)[C@H](Cc2ccccc2)NC(=O)CNc2cccc(Cl)c2)CC1`, for which the results for the Ki in experiment [1] and in experiment [2] were 1.3 nM and 3 nM, respectively.

On to `CN1CCC(C(=O)N(CCc2ccc3c(c2)OCO3)C[C@H](O)[C@H](Cc2ccccc2)NC(=O)COc2cccc(Cl)c2)CC1`, for which the results for the Ki in experiment [1] and in experiment [2] were 5.8 nM and 2 nM, respectively.

`O=C(COc1cccc(Cl)c1)N[C@@H](Cc1ccccc1)[C@@H](O)CN(CCc1ccc2c(c1)OCO2)C(=O)CCN1C(=O)c2ccccc2C1=O` displayed a Ki in experiment [2] of 220 nM.

`Cc1ccc(C)c(OCC(=O)N[C@@H](Cc2ccccc2)[C@@H](O)CN(CCc2ccc3c(c2)OCO3)C(=O)CCN2C(=O)c3ccccc3C2=O)c1` returned a Ki in experiment [2] of 300 nM.

These data come from ChEMBL document CHEMBL1132121, “Potent, low-molecular-weight non-peptide inhibitors of malarial aspartyl protease plasmepsin II” (J Med Chem, 1999).
